Screens (PubChem BioAssay)
The list is not random: actives were taken first. Their share in the collection is about 4.5%.
PERK inh: block of dimerizer-induced PERK translation repression, primary screen, PERK inhibitor project, CHO PERK-DD cells, SEAP luminescence, HTS. Eukaryotic translation initiation factor 2-alpha kinase 3 (Homo sapiens), Q9NZJ5. CHO PERK-DD fusion, SEAP luminescence translation reporter. inhibition, % at 5.6 µM. actives 0.17% (n = 220,000). AID 1416, 2008;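 active = inhibition above the mean inhibition of all tested compounds plus 3 SD, set separately per screening campaign, cut at about 2.9% in these data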;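 also: PERK kinase domain activated by AP20187 dimerizer at 100 nM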
APP 5'UTR act: activators of APP 5'UTR luciferase reporter, primary screen, SH-SY5Y cells | SH-SY5Y APP 5'UTR luciferase reporter, luminescence; zero percent = DMSO vehicle wells | activation, % at 2 µM | actives 1% (n = 190,000);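 active = activation above a set limit, based on mean plus 3 SD of controls, cut at about 140% in these data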
Mdm2 ligase inh: MDM2-luciferase reporter signal enhancers, primary screen, MDM2 E3 ligase inhibitor project, cell-based, luminescence, 1536-well | AID 1230, 2008 | actives 0.11% (n = 210,000) | cell-based MDM2 ubiquitination luciferase reporter, 2 h; 0 = plate control, 100 = twice control, blank-subtracted | signal enhancement, % at 5 µM;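 active = signal enhancement of 30% or more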;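 also: luminescence tracks abundance of the self-degrading MDM2-luciferase fusion protein; higher signal means inhibition of MDM2 E3 ligase activity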
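Buffer or medium: Cells held in DMEM | Assay system: Stable mammalian line carrying autodegrading MDM2–luciferase fusion reporter | Quantity: 2000 cells/well | Times: 4 h settle plus 2 h compound, 37 °C | Doses: One concentration, 5 µM, with 0.2% DMSO | Technique: Luminescence with SteadyLite reagent, 15 min at room temperature | Benchmarks: Plate controls and plate blanks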
STAT1 act: STAT1 signaling activators, primary screen, cell-based, HTS, luciferase reporter; NIH 3T3 STAT1-luciferase reporter, IFN-gamma, luminescence; 100% = IFN-gamma alone, no compound; activation (% of control), % at 5.5 µM; actives 2.6% (n = 200,000); AID 932, 2007;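 active = activation above the screen-wide mean activation plus 3 SD, cut at about 130% in these data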
NF-kB neuron act: activators of NF-kB expression in neurons, primary screen, cell-based, HTS; human neuronal cells, NF-kB reporter expression; active compounds read high; fold change at 12.5 µM; actives 1.6% (n = 190,000); AID 1239, 2008; in the data active = fold change above about 3.3
AHR act: AHR activators, primary screen, cell-based, luminescence, luciferase reporter, human | Aryl hydrocarbon receptor (Homo sapiens), P35869 | AHR-responsive luciferase reporter cells | activation, % at 5 µM | actives 2.5% (n = 320,000) | AID 2796, 2010; in the data active = activation above about 47%
Target sequence (P35869 whole entry, looked up): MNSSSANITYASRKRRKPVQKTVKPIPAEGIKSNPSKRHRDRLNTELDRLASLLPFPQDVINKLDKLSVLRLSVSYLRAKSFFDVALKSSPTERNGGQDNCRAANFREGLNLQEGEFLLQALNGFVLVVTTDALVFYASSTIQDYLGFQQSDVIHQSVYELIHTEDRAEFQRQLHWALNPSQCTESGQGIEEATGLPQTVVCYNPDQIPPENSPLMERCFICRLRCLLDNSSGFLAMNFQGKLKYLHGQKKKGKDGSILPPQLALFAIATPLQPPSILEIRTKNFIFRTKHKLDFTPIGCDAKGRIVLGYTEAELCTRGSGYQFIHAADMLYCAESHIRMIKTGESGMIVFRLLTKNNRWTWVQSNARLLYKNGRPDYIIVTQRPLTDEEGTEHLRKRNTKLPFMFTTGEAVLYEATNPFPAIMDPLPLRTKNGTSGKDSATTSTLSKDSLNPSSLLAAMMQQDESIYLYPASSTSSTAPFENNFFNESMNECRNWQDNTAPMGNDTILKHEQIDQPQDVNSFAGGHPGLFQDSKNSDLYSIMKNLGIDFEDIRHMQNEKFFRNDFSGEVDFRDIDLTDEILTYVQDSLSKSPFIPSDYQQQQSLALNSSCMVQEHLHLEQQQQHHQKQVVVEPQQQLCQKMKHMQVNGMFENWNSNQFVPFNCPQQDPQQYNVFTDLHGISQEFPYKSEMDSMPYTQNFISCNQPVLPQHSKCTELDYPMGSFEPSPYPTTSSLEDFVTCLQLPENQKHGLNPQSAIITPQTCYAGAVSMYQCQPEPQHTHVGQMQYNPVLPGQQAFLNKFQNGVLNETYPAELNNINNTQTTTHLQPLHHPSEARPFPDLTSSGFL
Each line names hits and unclear results; the compound was inactive in the other large screens.

O=C(NCC1CCCN1S(=O)(=O)c1cccs1)C(=O)Nc1ccc(F)cc1 (stereo not drawn)	none (no result: PERK inh, APP 5'UTR act, Mdm2 ligase inh, STAT1 act, NF-kB neuron act)
COc1ccc(NC(=O)CSc2nnc(-c3ccco3)n2N)cc1Cl	none (no result: PERK inh, APP 5'UTR act, Mdm2 ligase inh, STAT1 act, NF-kB neuron act)
CC(=O)Nc1ccc(NC(=O)C(=O)N/N=C/c2cccnc2)cc1	none (no result: APP 5'UTR act, STAT1 act, NF-kB neuron act)
COC(=O)c1ccc(-c2nc3ccc(C)cc3o2)cc1	NF-kB neuron act 7
CCOc1ccc(-c2nc(C#N)c(NCc3ccc4c(c3)OCO4)o2)cc1	AHR act 56
COc1ccc(C2=C(CC(=O)O)C(=O)CC2)cc1	none
COc1ccc(-c2sc3ccc(OC)cc3c2-c2ccc(O)cc2)cc1	AHR act 65 (no result: PERK inh, APP 5'UTR act, Mdm2 ligase inh, STAT1 act, NF-kB neuron act)
COc1cc(Nc2cc(C)nc3ncnn23)cc(OC)c1OC	none
COc1ccc(CNC(=O)CCS(=O)(=O)c2ccc3c(c2)CC(C)N3C(=O)C2CC2)cc1 (stereo not drawn)	none (no result: PERK inh, APP 5'UTR act, Mdm2 ligase inh, STAT1 act, NF-kB neuron act)
COc1ccc(S(=O)(=O)N2CCCCC2)cc1NC(=O)CSc1ncccn1	none (no result: PERK inh, APP 5'UTR act, Mdm2 ligase inh, STAT1 act, NF-kB neuron act)
Cc1cc(NC(=O)CSCC(=O)Nc2ccccc2N2CCCCC2)no1	none (no result: PERK inh, APP 5'UTR act, Mdm2 ligase inh, STAT1 act, NF-kB neuron act)
CCCCOc1ccc(-c2cc(C(=O)NNC(=S)NCC)c3ccccc3n2)cc1	APP 5'UTR act 153.5, NF-kB neuron act 4.11
Fc1ccc(-c2nc3ccncc3[nH]2)cc1	none
COc1ccc(C2=NC(c3ccccc3)CO2)cc1 (stereo not drawn)	STAT1 act 143 (no result: Mdm2 ligase inh)
Cc1ccc(-c2nc3cc(N)ccc3o2)cc1	NF-kB neuron act 5.4, AHR act 73
CCC1(c2ccccc2)NC(=S)N(c2ccc(C)cc2)N1 (stereo not drawn)	none
Cc1ccc(NC2CCCN(C(=O)c3ccccc3-c3ncc[nH]3)C2)cc1C (stereo not drawn)	none (no result: PERK inh, APP 5'UTR act, Mdm2 ligase inh, STAT1 act, NF-kB neuron act)
COc1ccccc1OCCn1cc(/C=N/n2cnnc2)c2ccccc21	AHR act 49
CC[C@@H](C)[C@@H](C(=O)N1CCNCC1)n1cc(CCC(=O)O)nn1	none (no result: Mdm2 ligase inh)
Cc1c(C(=O)Nc2c(C)n(C)n(-c3ccccc3)c2=O)oc2ccc(Cl)cc12	AHR act 51 (no result: PERK inh, APP 5'UTR act, Mdm2 ligase inh, STAT1 act, NF-kB neuron act)
COC(=O)c1sc(Nc2ccccc2)nc1C	none
Cc1ccc(C2=NNC3(CCOC(C)(C)C3)S2)cc1 (stereo not drawn)	APP 5'UTR act 178
CCOc1ccc(N/C=C/C(=O)c2ccccc2)c([N+](=O)[O-])c1	APP 5'UTR act 157
COc1ccc2c(c1)CCC/C2=N/OC(=O)c1ccccc1OC	none
Cc1cccc(NC(=O)CSc2ccc(-c3cccnc3)nn2)c1	AHR act 50 (no result: PERK inh, APP 5'UTR act, Mdm2 ligase inh, STAT1 act, NF-kB neuron act)
O=C1c2ccccc2C(=O)C1c1ccncc1	NF-kB neuron act 3.8
COc1cccc(NC(=O)c2cc([N+](=O)[O-])ccc2NCc2cccnc2)c1	AHR act 66
Cn1c(CNc2ccccc2)nc2ccccc21	STAT1 act 132, AHR act 65
COC(=O)C(C)Nc1cccc(Br)c1 (stereo not drawn)	none (no result: APP 5'UTR act, STAT1 act, NF-kB neuron act)
CCN(CC)c1ccc(/C=C2/C(=O)c3ccc(C(=O)O)cc3C2=O)cc1	Mdm2 ligase inh 63.3, STAT1 act 129.5
COC(=O)c1[nH]c2cc(OC)ccc2c1NC(=O)c1c(F)cccc1F	none (no result: APP 5'UTR act, STAT1 act, NF-kB neuron act)
CCOC(=O)c1[nH]c2cc3c(cc2c1NC(=O)CN1CCC2(CC1)OCCO2)OCO3	AHR act 62
COc1ccccc1N(C)S(=O)(=O)c1ccc(C(=O)Nc2nc(C)cs2)cc1	none
COc1ccc(NC(=O)c2ccccc2Cl)cc1NC(=O)CN1CCOCC1	none
O=C(NCc1cccnc1)c1c(O)c2cccc3c2n(c1=O)CCC3	AHR act 77
O=C(N/N=C/c1c[nH]c2ccccc12)c1sc2ccccc2c1Cl	AHR act 50
CCCOc1cccc(C(=O)Nc2ccc(Br)cc2F)c1	STAT1 act 136
Cc1cc(C(=O)CN2C(=O)NC(CC(C)C)C2=O)c(C)n1C1CC1 (stereo not drawn)	none (no result: PERK inh, APP 5'UTR act, Mdm2 ligase inh, STAT1 act, NF-kB neuron act)
CC(C)c1ccc(/C=N/NC(=O)CCNC(=O)c2ccccc2)cc1	none (no result: PERK inh, APP 5'UTR act, Mdm2 ligase inh, STAT1 act, NF-kB neuron act)
O=C(CSc1nc2ccccc2[nH]1)Nc1nc(-c2ccc(Br)cc2)cs1	AHR act 48.0
